Measurements published in PMC10762718 (RSC Advances, 2024).

These molecules were tested on MDA-MB-231 (human breast cancer) cells (assay: MTT cell viability assay, MDA-MB-231). Conditions: MDA-MB-231, 72 h, read-out: Cell viability (%) ±SD.
Type: cell-based
Outline: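 MDA-MB-231 cells were grown as a monolayer in DMEM with 10% heat-inactivated FBS and 1% penicillin-streptomycin at 37 °C in humidified CO2, subcultured every third day with trypsin-EDTA, and used before passage 8. Cells were exposed 72 h to 10, 25 and 50 μM. Medium was removed, MTT added for 3 h at 37 °C, formazan dissolved in DMSO and read at 595 nm. Viability is relative to untreated control, triplicates, ±SD. IC50 comes from the viability-versus-concentration plot.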

Row | Compound | viability at 10 µM | viability at 25 µM | viability at 50 µM | viability at 20 µM
1 | CC(=O)OC[C@H]1O[C@H](n2cc(Cn3ccc4nc(-c5ccc(C(F)(F)F)cc5)cc(=O)n43)nn2)[C@@H](OC(C)=O)[C@@H](OC(C)=O)[C@@H]1OC(C)=O [Compound 45, (2R,3R,4S,5S,6S)-2-(Acetoxymethyl)-6-(4-((7-oxo-5-(4-(trifluoromethyl)phenyl)pyrazolo[1,5-a]pyrimidin-1(7H)-yl)methyl)-1H-1,2,3-triazol-1-yl)tetrahydro-2H-pyran-3,4,5-triyl triacetate] | 96.8 ± 5.85% | 91.1 ± 6% | 87 ± 1.1% | –
2 | CC(=O)OC[C@@H]1O[C@H](n2cc(Cn3ccc4nc(-c5ccc(Br)cc5)cc(=O)n43)nn2)[C@@H](OC(C)=O)[C@H](OC(C)=O)[C@H]1OC(C)=O (stereo in doubt) [Compound 24, (2S,3S,4R,5S,6S)-2-(Acetoxymethyl)-6-(4-((5-(4-bromophenyl)-7-oxopyrazolo[1,5-a]pyrimidin-1(7H)-yl)methyl)-1H-1,2,3-triazol-1-yl)tetrahydro-2H-pyran-3,4,5-triyl triacetate] | 100 ± 8.01% | 100 ± 8.93% | 98.5 ± 2.89% | –
3 | CC(=O)OC[C@H]1O[C@H](n2cc(Cn3ccc4nc(-c5ccc(C)cc5)cc(=O)n43)nn2)[C@@H](OC(C)=O)[C@@H](OC(C)=O)[C@@H]1OC(C)=O [Compound 40, (2R,3R,4S,5S,6S)-2-(Acetoxymethyl)-6-(4-((7-oxo-5-(p-tolyl)pyrazolo[1,5-a]pyrimidin-1(7H)-yl)methyl)-1H-1,2,3-triazol-1-yl)tetrahydro-2H-pyran-3,4,5-triyl triacetate] | 99 ± 7.7% | 92.8 ± 7.09% | 91.7 ± 9.12% | –
4 | CC(=O)OC[C@@H]1O[C@H](n2cc(Cn3ccc4nc(-c5ccc6ccccc6c5)cc(=O)n43)nn2)[C@@H](OC(C)=O)[C@H](OC(C)=O)[C@H]1OC(C)=O (stereo in doubt) [Compound 29, (2S,3S,4R,5S,6S)-2-(Acetoxymethyl)-6-(4-((5-(naphthalen-2-yl)-7-oxopyrazolo[1,5-a]pyrimidin-1(7H)-yl)methyl)-1H-1,2,3-triazol-1-yl)tetrahydro-2H-pyran-3,4,5-triyl triacetate] | 89.1 ± 4.09% | 81.5 ± 2.58% | 88.4 ± 7.36% | –
5 | CC(=O)OC[C@H]1O[C@H](n2cc(Cn3ccc4nc(-c5ccc6c(c5)OCO6)cc(=O)n43)nn2)[C@@H](OC(C)=O)[C@@H](OC(C)=O)[C@@H]1OC(C)=O [Compound 48, (2R,3R,4S,5S,6S)-2-(Acetoxymethyl)-6-(4-((5-(benzo[d][1,3]dioxol-5-yl)-7-oxopyrazolo[1,5-a]pyrimidin-1(7H)-yl)methyl)-1H-1,2,3-triazol-1-yl)tetrahydro-2H-pyran-3,4,5-triyl triacetate] | 96.5 ± 4.91% | 93.3 ± 3.6% | 92.9 ± 9.08% | –
6 | CC1=CC(=O)c2ccccc2C1=O [Menadione, menadione, reference compound] | – | – | – | 23.8 ± 5.7%
7 | CC(=O)OC[C@@H]1O[C@H](n2cc(Cn3ccc4nc(-c5ccc(C(C)C)cc5)cc(=O)n43)nn2)[C@@H](OC(C)=O)[C@H](OC(C)=O)[C@H]1OC(C)=O (stereo in doubt) [Compound 28, (2S,3S,4R,5S,6S)-2-(Acetoxymethyl)-6-(4-((5-(4-isopropylphenyl)-7-oxopyrazolo[1,5-a]pyrimidin-1(7H)-yl)methyl)-1H-1,2,3-triazol-1-yl)tetrahydro-2H-pyran-3,4,5-triyl triacetate] | 102 ± 8.51% | 99.1 ± 3.51% | 69.5 ± 17.7% | –
8 | CC(=O)OC[C@@H]1O[C@H](n2cc(Cn3ccc4nc(-c5ccc(F)cc5)cc(=O)n43)nn2)[C@@H](OC(C)=O)[C@H](OC(C)=O)[C@@H]1OC(C)=O (stereo in doubt) [Compound 35, (2S,3R,4R,5S,6S)-2-(Acetoxymethyl)-6-(4-((5-(4-fluorophenyl)-7-oxopyrazolo[1,5-a]pyrimidin-1(7H)-yl)methyl)-1H-1,2,3-triazol-1-yl)tetrahydro-2H-pyran-3,4,5-triyl triacetate] | 82.4 ± 9.97% | 78.6 ± 10.1% | 75.3 ± 6.17% | –
9 | CC(=O)OC[C@@H]1O[C@H](n2cc(Cn3ccc4nc(-c5ccc6ccccc6c5)cc(=O)n43)nn2)[C@@H](OC(C)=O)[C@H](OC(C)=O)[C@@H]1OC(C)=O (stereo in doubt) [Compound 38, (2S,3R,4R,5S,6S)-2-(Acetoxymethyl)-6-(4-((5-(naphthalen-2-yl)-7-oxopyrazolo[1,5-a]pyrimidin-1(7H)-yl)methyl)-1H-1,2,3-triazol-1-yl)tetrahydro-2H-pyran-3,4,5-triyl triacetate] | 92 ± 8.31% | 89.6 ± 9.91% | 67.7 ± 10.8% | –
10 | CC(=O)OC[C@H]1O[C@H](n2cc(Cn3ccc4nc(-c5ccc(Br)cc5)cc(=O)n43)nn2)[C@@H](OC(C)=O)[C@@H](OC(C)=O)[C@@H]1OC(C)=O [Compound 42, (2R,3R,4S,5S,6S)-2-(Acetoxymethyl)-6-(4-((5-(4-bromophenyl)-7-oxopyrazolo[1,5-a]pyrimidin-1(7H)-yl)methyl)-1H-1,2,3-triazol-1-yl)tetrahydro-2H-pyran-3,4,5-triyl triacetate] | 81.3 ± 7.65% | 78.5 ± 6.58% | 75.5 ± 8.45% | –
11 | CC(=O)OC[C@@H]1O[C@H](n2cc(Cn3ccc4nc(-c5ccc(C(C)C)cc5)cc(=O)n43)nn2)[C@@H](OC(C)=O)[C@H](OC(C)=O)[C@@H]1OC(C)=O (stereo in doubt) [Compound 37, (2S,3R,4R,5S,6S)-2-(Acetoxymethyl)-6-(4-((5-(4-isopropylphenyl)-7-oxopyrazolo[1,5-a]pyrimidin-1(7H)-yl)methyl)-1H-1,2,3-triazol-1-yl)tetrahydro-2H-pyran-3,4,5-triyl triacetate] | 85.2 ± 3.5% | 80.5 ± 8.96% | 78.7 ± 2.56% | –
12 | CC(=O)OC[C@@H]1O[C@H](n2cc(Cn3ccc4nc(-c5ccc(Cl)cc5)cc(=O)n43)nn2)[C@@H](OC(C)=O)[C@H](OC(C)=O)[C@@H]1OC(C)=O (stereo in doubt) [Compound 34, (2S,3R,4R,5S,6S)-2-(Acetoxymethyl)-6-(4-((5-(4-chlorophenyl)-7-oxopyrazolo[1,5-a]pyrimidin-1(7H)-yl)methyl)-1H-1,2,3-triazol-1-yl)tetrahydro-2H-pyran-3,4,5-triyl triacetate] | 78.5 ± 2.43% | 76.8 ± 2.43% | 73 ± 2.62% | –
13 | CC(=O)OC[C@H]1O[C@H](n2cc(Cn3ccc4nc(-c5ccc(F)cc5)cc(=O)n43)nn2)[C@@H](OC(C)=O)[C@@H](OC(C)=O)[C@@H]1OC(C)=O [Compound 44, (2R,3R,4S,5S,6S)-2-(Acetoxymethyl)-6-(4-((5-(4-fluorophenyl)-7-oxopyrazolo[1,5-a]pyrimidin-1(7H)-yl)methyl)-1H-1,2,3-triazol-1-yl)tetrahydro-2H-pyran-3,4,5-triyl triacetate] | 98.4 ± 3.62% | 90.1 ± 6.77% | 89.6 ± 6.27% | –
14 | CC(=O)OC[C@H]1O[C@H](n2cc(Cn3ccc4nc(-c5ccc6ccccc6c5)cc(=O)n43)nn2)[C@@H](OC(C)=O)[C@@H](OC(C)=O)[C@@H]1OC(C)=O [Compound 47, (2R,3R,4S,5S,6S)-2-(Acetoxymethyl)-6-(4-((5-(naphthalen-2-yl)-7-oxopyrazolo[1,5-a]pyrimidin-1(7H)-yl)methyl)-1H-1,2,3-triazol-1-yl)tetrahydro-2H-pyran-3,4,5-triyl triacetate] | 102 ± 9.28% | 89.8 ± 2.22% | 81.5 ± 5.45% | –
15 | CC(=O)OC[C@@H]1O[C@H](n2cc(Cn3ccc4nc(-c5ccc(C)cc5)cc(=O)n43)nn2)[C@@H](OC(C)=O)[C@H](OC(C)=O)[C@H]1OC(C)=O (stereo in doubt) [Compound 22, (2S,3S,4R,5S,6S)-2-(Acetoxymethyl)-6-(4-((7-oxo-5-(p-tolyl)pyrazolo[1,5-a]pyrimidin-1(7H)-yl)methyl)-1H-1,2,3-triazol-1-yl)tetrahydro-2H-pyran-3,4,5-triyl triacetate] | 92.4 ± 5.38% | 87.5 ± 6.74% | 85.4 ± 4.16% | –
16 | CC(=O)OC[C@@H]1O[C@H](n2cc(Cn3ccc4nc(-c5ccc(C)cc5)cc(=O)n43)nn2)[C@@H](OC(C)=O)[C@H](OC(C)=O)[C@@H]1OC(C)=O (stereo in doubt) [Compound 31, (2S,3R,4R,5S,6S)-2-(Acetoxymethyl)-6-(4-((7-oxo-5-(p-tolyl)pyrazolo[1,5-a]pyrimidin-1(7H)-yl)methyl)-1H-1,2,3-triazol-1-yl)tetrahydro-2H-pyran-3,4,5-triyl triacetate] | 81.7 ± 8.36% | 88.5 ± 6.73% | 78.8 ± 10.4% | –
17 | CC(=O)OC[C@@H]1O[C@H](n2cc(Cn3ccc4nc(-c5ccc(Cl)cc5)cc(=O)n43)nn2)[C@@H](OC(C)=O)[C@H](OC(C)=O)[C@H]1OC(C)=O (stereo in doubt) [Compound 25, (2S,3S,4R,5S,6S)-2-(Acetoxymethyl)-6-(4-((5-(4-chlorophenyl)-7-oxopyrazolo[1,5-a]pyrimidin-1(7H)-yl)methyl)-1H-1,2,3-triazol-1-yl)tetrahydro-2H-pyran-3,4,5-triyl triacetate] | 98.6 ± 2.25% | 93.2 ± 1.96% | 86.2 ± 9.22% | –
18 | CC(=O)OC[C@@H]1O[C@H](n2cc(Cn3ccc4nc(-c5ccc6c(c5)OCO6)cc(=O)n43)nn2)[C@@H](OC(C)=O)[C@H](OC(C)=O)[C@@H]1OC(C)=O (stereo in doubt) [Compound 39, (2S,3R,4R,5S,6S)-2-(Acetoxymethyl)-6-(4-((5-(benzo[d][1,3]dioxol-5-yl)-7-oxopyrazolo[1,5-a]pyrimidin-1(7H)-yl)methyl)-1H-1,2,3-triazol-1-yl)tetrahydro-2H-pyran-3,4,5-triyl triacetate] | 101 ± 9.67% | 98.25 ± 0.34% | 97.5 ± 1.88% | –
